These results are taken from PMC4944921 (Drug Design, Development and Therapy, 2016).

In general, Papp refers to a coefficient for how fast a substance crosses the barrier. The low end stands for poor permeation, the high end for ready permeation. Usually efflux ratio stands for the permeability from basolateral to apical divided by that in the opposite direction, in the common usage. For orientation: Papp A→B means how fast a substance crosses the layer from the apical side. As usually defined, the Papp B→A is the apparent permeability from the basolateral to the apical side of a cell layer.

For data set [1] the following is noted: cited from earlier work.
The test system of data set [2] is Calu-3 cells. The data set is described as follows: MTT cytotoxicity assay in Calu-3 cells. It is filed as cell-based, human. As to conditions: comparison of the three compounds. The gist of the method:
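Calu-3 cells were seeded at 1×10^5 cells/mL in 96-well plates and grown for 48 h at 37°C in 5% CO2. They were then exposed to test compounds at various concentrations for 48 h. MTT (5 mg/mL stock in PBS) was added for 4 h at 37°C, formazan was dissolved in DMSO, and A490 was read. Viability (%) = (Asample−Ablank)/(Acontrol−Ablank)×100, from the mean of five measurements.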
In general terms: Tetrazolium assays rely on reduction of a dye to a coloured formazan, in cell work by metabolically active cells.

In data set [3] the test system is Calu-3 cells. The data set is described as follows: TEER change of Calu-3 monolayers after exposure to compounds. As to conditions: A→B and B→A, 30-180 minutes, vs control group. It is filed as cell-based, human. The method, boiled down:
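Monolayers with TEER above 500 Ω cm2 received drug solution on the apical side (HBSS basolateral) or on the basolateral side (HBSS apical). Untreated monolayers served as control. TEER was read with chopstick electrodes and an epithelial volt–ohm meter at 30, 60, 90, 120, 150 and 180 min. Values are expressed relative to pre-experiment TEER (100%) and compared with control by one-way ANOVA and Dunnett test (P<0.05); three experiments, mean ± SD.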

Data set [4] deals with TJ proteins (occludin, claudin-1, F-actin) in Calu-3 cells. Kind of data set: Immunofluorescence microscopy of tight junction proteins in Calu-3 cells. The data set is classed as cell-based, human. As to conditions: 3 hours treatment, vs control group. The method, boiled down:
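Calu-3 monolayers on collagen-coated 0.4 μm PET Transwell membranes were exposed to test compounds in medium for 3 h. Cells were fixed in cold 4% paraformaldehyde for 30 min and blocked with goat serum for 1 h. Anti-occludin or anti-claudin-1 (1:100, 4°C overnight) was detected with TRITC anti-rabbit or FITC anti-mouse IgG. F-actin was stained with phalloidin (1:150, RT, 30 min) and nuclei with DAPI. Relative AOD = (IntDen/Area) as % of control; three experiments; Dunnett test.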

In data set [5] the test system is Calu-3 cell monolayer. The data set is described as follows: Puerarin bidirectional transport across Calu-3 cell monolayers. It is filed as in vitro ADME, human. The method, boiled down:
(§1)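 Calu-3 cells (passages 5–10) were grown on collagen-coated PET Transwells, switched to air-interface culture from day 5 and used once TEER exceeded 500 Ω cm2. Monolayers were HBSS-washed and equilibrated for 30 min at 37°C. Drug was placed apically (A→B) or basolaterally (B→A), with shaking at 37°C. Receiver samples were taken at 30–180 min for HPLC-UV at 250 nm (C18; methanol:1% acetate 37:63). Papp was normalised to donor concentration and membrane area; ER = Papp(B→A)/Papp(A→B); n=3.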

Assay in data set [6]: as above
It is filed as in vitro ADME, human. As to conditions: human. The method, boiled down: as §1

For data set [7], the system named is abdominal skin of Rana catesbeiana. As to conditions: menthol 5 mg/mL with puerarin, compared with puerarin alone group; cited from earlier work.

On to `O=c1c(-c2ccc(O)cc2)coc2c([C@@H]3O[C@H](CO)[C@@H](O)[C@H](O)[C@H]3O)c(O)ccc12` [puerarin], for which the “AUC0−∞ (plasma)” value in data set [1] (Tongqiaosanyu, caudal vein injection, rats) is on record as 787.99±70.44 mg⋅min⋅L^−1. For the same compound, the “AUC0–∞ (plasma)” value in data set [1] (Tongqiaosanyu, nasal administration, rats) is 376.56±93.93 mg⋅min⋅L^−1. The “brain drug targeting index” value in data set [1] (intranasal administration) was 2.70. Besides, the “brain targeting coefficient (Re)” value in data set [1] (intranasal administration) is 132.25%. Also, in data set [1] (nasal administration), the absolute bioavailability is given as 47.78%. In addition, the “relative toxicity to Calu-3 cells” value in data set [2] was “safer and less irritating than paeoniflorin”. The “trend of TEER change” value in data set [3] was “no difference from the control group”. Moreover, the “relative AOD of occludin, claudin-1, and F-actin” value (shortened to “relative AOD of occludin”) in data set [4] is on record as “did not significantly differ”. Besides, the “ER (B→A/A→B)” value in data set [5] (puerarin 60 μg/mL + menthol 15 μg/mL) is recorded as 1.065±0.116; in data set [5] (puerarin 60 μg/mL + menthol 30 μg/mL) it was 1.100±0.060; in data set [5] (puerarin 60 μg/mL + menthol 60 μg/mL) it was 1.157±0.088; in data set [5] (puerarin 60 μg/mL + paeoniflorin 12 μg/mL), 1.002±0.039; in data set [5] (puerarin 60 μg/mL + paeoniflorin 12 μg/mL + menthol 15 μg/mL) it was 0.999±0.150; in data set [5] (puerarin 60 μg/mL + paeoniflorin 24 μg/mL), 1.018±0.065. Further, the “ER (B→A/A→B)” value in data set [5] (puerarin 60 μg/mL + paeoniflorin 24 μg/mL + menthol 30 μg/mL) is given as 1.228±0.157; in data set [5] (puerarin 60 μg/mL + paeoniflorin 48 μg/mL), 1.049±0.027; in data set [5] (puerarin 60 μg/mL + paeoniflorin 48 μg/mL + menthol 60 μg/mL), 1.091±0.048; in data set [5] (puerarin 120 μg/mL alone), 1.023±0.070. In addition, in data set [5] (puerarin alone, each concentration 30, 60, 120 μg/mL), the “efflux ratio (ER)” value is on record as ~ 1. In data set [6], this compound returned an apparent permeability coefficient (Papp) at 180 min below 1.5 ×10⁻⁶ cm/s. In addition, in data set [6] (ER (B→A/A→B), puerarin 30 μg/mL alone), the efflux ratio at 180 min, 30 μg/mL was 0.963 ± 0.065. Also, in data set [6] (ER (B→A/A→B), puerarin 60 μg/mL alone), the efflux ratio at 180 min, 60 μg/mL turned out to be 1.01 ± 0.032. The compound further came in with an apparent permeability from apical to basolateral (Papp A→B) at 180 min, 30 μg/mL in data set [6] (Papp (A→B), puerarin 30 μg/mL alone) of 1.22 ± 0.027 ×10⁻⁶ cm/s. Moreover, the Papp A→B at 180 min, 60 μg/mL in data set [6] (Papp (A→B), puerarin 60 μg/mL + menthol 15 μg/mL) turned out to be 1.28 ± 0.084 ×10⁻⁶ cm/s; in data set [6] (Papp (A→B), puerarin 60 μg/mL + menthol 30 μg/mL) it was 1.64 ± 0.058 ×10⁻⁶ cm/s; in data set [6] (Papp (A→B), puerarin 60 μg/mL + menthol 60 μg/mL) it was 1.79 ± 0.087 ×10⁻⁶ cm/s; in data set [6] (Papp (A→B), puerarin 60 μg/mL + paeoniflorin 12 μg/mL) it was 1.24 ± 0.027 ×10⁻⁶ cm/s; in data set [6] (Papp (A→B), puerarin 60 μg/mL + paeoniflorin 12 μg/mL + menthol 15 μg/mL) it was 1.3 ± 0.15 ×10⁻⁶ cm/s; in data set [6] (Papp (A→B), puerarin 60 μg/mL + paeoniflorin 24 μg/mL), 1.23 ± 0.054 ×10⁻⁶ cm/s. The apparent permeability from apical to basolateral (Papp A→B) at 180 min, 60 μg/mL turned out to be 1.56 ± 0.143 ×10⁻⁶ cm/s in data set [6] (Papp (A→B), puerarin 60 μg/mL + paeoniflorin 24 μg/mL + menthol 30 μg/mL); 1.23 ± 0.025 ×10⁻⁶ cm/s in data set [6] (Papp (A→B), puerarin 60 μg/mL + paeoniflorin 48 μg/mL); 1.96 ± 0.067 ×10⁻⁶ cm/s in data set [6] (Papp (A→B), puerarin 60 μg/mL + paeoniflorin 48 μg/mL + menthol 60 μg/mL); 1.23 ± 0.039 ×10⁻⁶ cm/s in data set [6] (Papp (A→B), puerarin 60 μg/mL alone). Further, the Papp A→B at 180 min, 120 μg/mL in data set [6] (Papp (A→B), puerarin 120 μg/mL alone) came out at 1.24 ± 0.053 ×10⁻⁶ cm/s. Also, in data set [6] (Papp (A→B), puerarin alone, span over 30, 60 and 120 μg/mL), the Papp A→B at 180 min lay in the range of 1.22 to 1.24 ×10⁻⁶ cm/s. The compound further had a Papp B→A at 180 min, 30 μg/mL in data set [6] (Papp (B→A), puerarin 30 μg/mL alone) of 1.17 ± 0.053 ×10⁻⁶ cm/s. Further, the Papp B→A at 180 min, 60 μg/mL in data set [6] (Papp (B→A), puerarin 60 μg/mL + menthol 15 μg/mL) stood at 1.36 ± 0.083 ×10⁻⁶ cm/s; in data set [6] (Papp (B→A), puerarin 60 μg/mL + menthol 30 μg/mL), 1.8 ± 0.111 ×10⁻⁶ cm/s; in data set [6] (Papp (B→A), puerarin 60 μg/mL + menthol 60 μg/mL), 2.07 ± 0.151 ×10⁻⁶ cm/s; in data set [6] (Papp (B→A), puerarin 60 μg/mL + paeoniflorin 12 μg/mL) it was 1.24 ± 0.037 ×10⁻⁶ cm/s; in data set [6] (Papp (B→A), puerarin 60 μg/mL + paeoniflorin 12 μg/mL + menthol 15 μg/mL) it was 1.29 ± 0.067 ×10⁻⁶ cm/s; in data set [6] (Papp (B→A), puerarin 60 μg/mL + paeoniflorin 24 μg/mL), 1.25 ± 0.032 ×10⁻⁶ cm/s. For the same compound, the Papp B→A at 180 min, 60 μg/mL in data set [6] (Papp (B→A), puerarin 60 μg/mL + paeoniflorin 24 μg/mL + menthol 30 μg/mL) came to 1.91 ± 0.254 ×10⁻⁶ cm/s; in data set [6] (Papp (B→A), puerarin 60 μg/mL + paeoniflorin 48 μg/mL), 1.29 ± 0.035 ×10⁻⁶ cm/s; in data set [6] (Papp (B→A), puerarin 60 μg/mL + paeoniflorin 48 μg/mL + menthol 60 μg/mL), 2.14 ± 0.13 ×10⁻⁶ cm/s; in data set [6] (Papp (B→A), puerarin 60 μg/mL alone), 1.24 ± 0.055 ×10⁻⁶ cm/s. The Papp B→A at 180 min, 120 μg/mL in data set [6] (Papp (B→A), puerarin 120 μg/mL alone) stood at 1.27 ± 0.104 ×10⁻⁶ cm/s. The compound also returned a Papp B→A at 180 min in data set [6] (Papp (B→A), puerarin alone, span over 30, 60 and 120 μg/mL) of 1.17 to 1.27 ×10⁻⁶ cm/s. The efflux ratio at 180 min in data set [6] (efflux ratio (ER), puerarin alone, each concentration 30, 60, 120 μg/mL) was below 1.5.

In the case of `C[C@@]12C[C@@]3(O)O[C@@H](O1)[C@]1(COC(=O)c4ccccc4)[C@H]3C[C@@]12O[C@@H]1O[C@H](CO)[C@@H](O)[C@H](O)[C@H]1O` [paeoniflorin], the “relative AOD of occludin” value in data set [4] was “did not significantly differ”.

With `CC1CCC(C(C)C)C(O)C1` (centres unmarked) [menthol], the “Papp value of puerarin” value in data set [7] is “significantly higher”. For the same compound, the “relative toxicity to Calu-3 cells” value in data set [2] is reported as “most toxic”. Also, the “relative AOD of occludin” value in data set [4] is “decreased significantly”.
